The source made the active and inactive calls. The rule behind the calls is not given here.
Assays:
Mus musculus [1] = assay: Neurotoxicity in CF1 mouse at 100 mg/kg, ip after 4 hrs by rotarod test; format: toxicity, organism-based; parameters: dose 100 mg/kg, route intraperitoneal; settings: in vivo
Method in brief: (§1)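 Rotorod neurotoxicity in male CF-1 mice (18–25 g) after i.p. compound in 0.5% methyl cellulose/water or PEG 200 at 30, 100 or 300 mg/kg; reported as number showing toxicity/number tested.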

Mus musculus [2] = assay: Neurotoxicity in CF1 mouse at 300 mg/kg, ip after 4 hrs by rotarod test; format: toxicity, organism-based; parameters: dose 300 mg/kg, route intraperitoneal; settings: in vivo; method in brief: as §1
Mus musculus [3] = assay: Anticonvulsant activity in CF1 mouse assessed as protection against 6 Hz electric shock-induced seizures at 100 mg/kg, ip after 0.25 hrs; format: functional, organism-based; parameters: dose 100 mg/kg
Method in brief: (§2)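 Male CF-1 albino mice (18–25 g), compound suspended in 0.5% methyl cellulose/water or PEG 200, given i.p.; four mice per time point (0.25, 0.5, 1.0, 2.0, 4 h) challenged via corneal electrodes at 6 Hz, 32 mA for 3 s, current eliciting psychomotor seizure in 97% of animals; reported as protected/tested.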

Mus musculus [4] = assay: Anticonvulsant activity in CF1 mouse assessed as protection against 6 Hz electric shock-induced seizures at 100 mg/kg, ip after 2 hrs; format: functional, organism-based; parameters: dose 100 mg/kg; method in brief: as §2
Mus musculus [5] = assay: Anticonvulsant activity in CF1 mouse assessed as protection against 6 Hz electric shock-induced seizures at 100 mg/kg, ip after 4 hrs; format: functional, organism-based; parameters: dose 100 mg/kg; method in brief: as §2
Mus musculus [6] = assay: Anticonvulsant activity in CF1 mouse assessed as protection against maximal electroshock-induced seizures at 30 mg/kg, ip after 0.5 hrs; format: functional, organism-based; parameters: dose 30 mg/kg
Method in brief: (§3)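 Male CF-1 albino mice (18–25 g), dosed i.p. at 30, 100 or 300 mg/kg in 0.5% methyl cellulose/water or PEG 200 (0.01 ml/g); tested at intervals after dosing; protection = abolition of hind limb tonic extensor component of MES seizure; scored as protected/tested.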

Mus musculus [7] = assay: Anticonvulsant activity in CF1 mouse assessed as protection against maximal electroshock-induced seizures at 30 mg/kg, ip after 4 hrs; format: functional, organism-based; parameters: dose 30 mg/kg; method in brief: as §3
Mus musculus [8] = assay: Anticonvulsant activity in CF1 mouse assessed as protection against maximal electroshock-induced seizures at 100 mg/kg, ip after 0.5 hrs; format: functional, organism-based; parameters: dose 100 mg/kg; method in brief: as §3
Mus musculus [9] = assay: Anticonvulsant activity in CF1 mouse assessed as protection against maximal electroshock-induced seizures at 100 mg/kg, ip after 4 hrs; format: functional, organism-based; parameters: dose 100 mg/kg; method in brief: as §3
Mus musculus [10] = assay: Anticonvulsant activity in CF1 mouse assessed as protection against maximal electroshock-induced seizures at 300 mg/kg, ip after 0.5 hrs; format: functional, organism-based; parameters: dose 300 mg/kg; method in brief: as §3
Mus musculus [11] = assay: Anticonvulsant activity in CF1 mouse assessed as protection against maximal electroshock-induced seizures at 300 mg/kg, ip after 4 hrs; format: functional, organism-based; parameters: dose 300 mg/kg; method in brief: as §3
Mus musculus [12] = assay: Anticonvulsant activity in CF1 mouse assessed as protection against subcutaneous metrazole-induced seizures at 30 mg/kg, ip after 0.5 hrs; format: functional, organism-based; parameters: dose 30 mg/kg
Mus musculus [13] = assay: Anticonvulsant activity in CF1 mouse assessed as protection against subcutaneous metrazole-induced seizures at 30 mg/kg, ip after 4 hrs; format: functional, organism-based; parameters: dose 30 mg/kg
Mus musculus [14] = assay: Anticonvulsant activity in CF1 mouse assessed as protection against subcutaneous metrazole-induced seizures at 100 mg/kg, ip after 4 hrs; format: functional, organism-based; parameters: dose 100 mg/kg
Mus musculus [15] = assay: Anticonvulsant activity in CF1 mouse assessed as protection against subcutaneous metrazole-induced seizures at 300 mg/kg, ip after 0.5 hrs; format: functional, organism-based; parameters: dose 300 mg/kg
Mus musculus [16] = assay: Anticonvulsant activity in CF1 mouse assessed as protection against subcutaneous metrazole-induced seizures at 300 mg/kg, ip after 4 hrs; format: functional, organism-based; parameters: dose 300 mg/kg
Mus musculus [17] = assay: Neurotoxicity in CF1 mouse at 30 mg/kg, ip after 0.5 hrs by rotarod test; format: toxicity, organism-based; parameters: dose 30 mg/kg, route intraperitoneal; settings: in vivo; method in brief: as §1
Mus musculus [18] = assay: Neurotoxicity in CF1 mouse at 100 mg/kg, ip after 0.5 hrs by rotarod test; format: toxicity, organism-based; parameters: dose 100 mg/kg, route intraperitoneal; settings: in vivo; method in brief: as §1
Mus musculus [19] = assay: Neurotoxicity in CF1 mouse at 300 mg/kg, ip after 0.5 hrs by rotarod test; format: toxicity, organism-based; parameters: dose 300 mg/kg, route intraperitoneal; settings: in vivo; method in brief: as §1
Mus musculus [20] = assay: Neurotoxicity in CF1 mouse at 30 mg/kg, ip after 4 hrs by rotarod test; format: toxicity, organism-based; parameters: dose 30 mg/kg, route intraperitoneal; settings: in vivo; method in brief: as §1
Mus musculus [21] = assay: Anticonvulsant activity in CF1 mouse assessed as protection against subcutaneous metrazole-induced seizures at 100 mg/kg, ip after 0.5 hrs; format: functional, organism-based; parameters: dose 100 mg/kg
Mus musculus [22] = assay: Anticonvulsant activity in CF1 mouse assessed as protection against 6 Hz electric shock-induced seizures at 100 mg/kg, ip after 1 hr; format: functional, organism-based; parameters: dose 100 mg/kg; method in brief: as §2

SMILES	Activity (Mus musculus [1])	Activity (Mus musculus [2])	Activity (Mus musculus [3])	Activity (Mus musculus [5])	Activity (Mus musculus [6])	Activity (Mus musculus [7])	Activity (Mus musculus [8])	Activity (Mus musculus [9])	Activity (Mus musculus [10])	Activity (Mus musculus [11])	Activity (Mus musculus [12])	Activity (Mus musculus [13])	Activity (Mus musculus [14])	Activity (Mus musculus [15])	Activity (Mus musculus [16])	Activity (Mus musculus [17])	Activity (Mus musculus [18])	Activity (Mus musculus [19])	Activity (Mus musculus [20])	Activity (Mus musculus [21])	also measured
CCCOc1c(C(=O)N/N=C\c2c[nH]c3ccccc23)sc(C(=O)N/N=C/c2c[nH]c3ccccc23)c1OCCC	Non-toxic	Non-toxic	inactive	inactive	inactive	inactive	inactive	inactive	inactive	inactive	inactive	inactive	inactive	inactive	inactive	Non-toxic	Toxic	Toxic	Non-toxic		Activity (Mus musculus [4]): inactive
CCCOc1c(C(=O)N/N=C\c2ccc3c(c2)Cc2ccccc2-3)sc(C(=O)N/N=C/c2ccc3c(c2)Cc2ccccc2-3)c1OCCC	Non-toxic	Toxic	inactive	inactive	inactive	inactive	inactive	inactive	inactive	inactive	inactive	inactive	inactive	inactive	inactive	Non-toxic		Toxic	Non-toxic		
CCCOc1c(C(=O)N/N=C(\C)c2c[nH]c3ccccc23)sc(C(=O)N/N=C(\C)c2c[nH]c3ccccc23)c1OCCC	Non-toxic	Non-toxic			inactive	inactive	inactive	inactive	inactive	inactive	inactive	inactive	inactive	inactive	inactive	Non-toxic	Non-toxic	Non-toxic	Non-toxic	inactive	
CCCOc1c(C(=O)NN=C(C)C)sc(C(=O)NN=C(C)C)c1OCCC	Non-toxic	Non-toxic			inactive	inactive	inactive	inactive	inactive	inactive	inactive	inactive	inactive	inactive	inactive	Non-toxic	Non-toxic	Toxic	Non-toxic	inactive	
CCCOc1c(C(=O)NN=C2CC(C)Sc3sccc32)sc(C(=O)NN=C2CC(C)Sc3sccc32)c1OCCC (stereo unspecified)	Non-toxic	Non-toxic			inactive	inactive	inactive	inactive	inactive	inactive	inactive	inactive	inactive	inactive	inactive	Toxic	Toxic	Toxic	Non-toxic	inactive	
CCCOc1c(C(=O)N/N=C(\C)c2ccccn2)sc(C(=O)N/N=C(\C)c2ccccn2)c1OCCC	Non-toxic	Non-toxic			inactive	inactive	inactive	inactive	inactive	inactive	inactive	inactive	inactive	inactive	inactive	Non-toxic	Non-toxic	Non-toxic	Non-toxic	inactive	
CCCOc1c(C(=O)N/N=C(\C)c2cccs2)sc(C(=O)N/N=C(\C)c2cccs2)c1OCCC	Non-toxic	Non-toxic	inactive		inactive	inactive	inactive	inactive	inactive		inactive	inactive	inactive	inactive		Non-toxic	Non-toxic	Non-toxic	Non-toxic	inactive	
CCCOc1c(C(=O)NN=C2CCCCCC2)sc(C(=O)NN=C2CCCCCC2)c1OCCC	Non-toxic	Non-toxic	inactive	inactive	inactive	inactive	inactive	inactive	inactive		inactive	inactive	inactive	inactive	inactive	Non-toxic	Non-toxic	Non-toxic	Non-toxic	inactive	Activity (Mus musculus [22]): inactive; Activity (Mus musculus [4]): inactive
CCCOc1c(C(=O)N/N=C\c2ccccc2)sc(C(=O)N/N=C/c2ccccc2)c1OCCC	Non-toxic	Non-toxic	inactive	inactive	inactive	inactive	inactive	inactive	inactive	inactive	inactive	inactive	inactive	inactive		Non-toxic	Non-toxic	Non-toxic	Non-toxic	inactive	Activity (Mus musculus [4]): inactive
CCCOc1c(C(=O)N/N=C/c2ccc3cc(OC)ccc3c2)sc(C(=O)N/N=C/c2ccc3cc(OC)ccc3c2)c1OCCC	Non-toxic	Non-toxic			inactive	inactive	inactive	inactive	inactive	inactive	inactive	inactive	inactive	inactive	inactive	Non-toxic	Non-toxic	Non-toxic	Non-toxic	inactive	

From ChEMBL document CHEMBL1154150, “Synthesis and anticonvulsant activity of some new bishydrazones derived from 3,4-dipropyloxythiophene” (Eur J Med Chem, 2009)
